Assay results from ChEMBL document CHEMBL1153436, “2-Pyridyl P1'-substituted symmetry-based human immunodeficiency virus protease inhibitors (A-792611 and A-790742) with potential for convenient dosing and reduced side effects” (J Med Chem, 2009).

Experiments:
[1] = system: Human immunodeficiency virus 1; test: Antiviral activity against HIV1 bearing protease gene with A17 mutation infected in human MT4 cells after 5 days by MTT assay; type: functional, organism-based; conditions: Human immunodeficiency virus 1, MT4, 120 h
Procedure, shortened: (§1)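 HIV-1 A17 mutant clone carrying protease mutations L10F, V32I, M46I, I47V, Q58E and I84V, generated by in vitro serial passage under LPV/RTV. EC50 was determined in MT-4 cells. Wild-type reference strain was HIV-1 pNL4-3.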

[2] = system: Human immunodeficiency virus 1; test: Antiviral activity against HIV1 bearing protease gene with B26 mutation infected in human MT4 cells after 5 days by MTT assay; type: functional, organism-based; conditions: Human immunodeficiency virus 1, MT4, 120 h
[3] = system: Human immunodeficiency virus 1; test: Antiviral activity against HIV1 bearing protease gene with P25 mutation infected in human MT4 cells after 5 days by MTT assay; type: functional, organism-based; conditions: Human immunodeficiency virus 1, MT4, 120 h
Serum = test: Drug level in Gunn rat serum at 250 mg/kg coadministered with ritonavir measured on day 1; type: ADME, organism-based; design: dose 250 mg/kg; conditions: in vivo
Procedure, shortened: (§2)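 Gunn rats (n = 8-10 per arm) dosed orally with compound in 5% ethanol/95% propylene glycol with p-toluenesulfonic acid, together with 50 mg/kg RTV. Plasma was sampled 4 h after the first and second doses. Drug was measured by HPLC and bilirubin […]. Change in bilirubin (mg/dL) reported as mean with SD.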

Rattus norvegicus = test: Toxicity in Gunn rat assessed as unconjugated-bilirubin level at 250 mg/kg coadministered with ritonavir measured on day 1; type: organism-based; design: dose 250 mg/kg; conditions: in vivo; procedure, shortened: as §2
[4] = Oral bioavailability in Sprague-Dawley rat at 5 mg/kg; type: ADME, organism-based; conditions: in vivo
Procedure, shortened: (§3)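 Male Sprague-Dawley-derived rats (n = 3) dosed iv or by oral gavage with 5 mg/mL solutions in 5% dextrose containing 20% ethanol, 30% propylene glycol and methanesulfonic acid equivalents. Plasma was sampled at 10 time points over 8 h, extracted into ethyl acetate/hexane and analysed by reversed-phase HPLC with internal standard. AUC in µg·h/mL.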

[5] = Half life in Sprague-Dawley rat at 5 mg/kg, iv; type: ADME, organism-based; design: dose 5 mg/kg, route intravenous; conditions: in vivo; procedure, shortened: as §3
[6] = system: Human immunodeficiency virus 1; test: Antiviral activity against wild-type HIV1 pNL4-3 infected in human MT4 cells after 5 days by MTT assay in presence of 50% human serum; type: functional, organism-based; conditions: Human immunodeficiency virus 1, MT4, 120 h
[7] = system: Human immunodeficiency virus 1; test: Fold resistance, ratio of EC50 for HIV1 bearing protease gene with A17 mutation to EC50 for wild-type HIV1 pNL4-3; type: functional; procedure, shortened: as §1
[8] = Clearance in Sprague-Dawley rat at 5 mg/kg, iv; type: ADME, organism-based; design: dose 5 mg/kg, route intravenous; conditions: in vivo; procedure, shortened: as §3
[9] = AUC in Sprague-Dawley rat at 5 mg/kg, po in presence of ritonavir; type: ADME, organism-based; design: dose 5 mg/kg, route oral; conditions: plasma; procedure, shortened: as §3
[10] = system: Human immunodeficiency virus 1; test: Antiviral activity against wild-type HIV1 pNL4-3 infected in human MT4 cells after 5 days by MTT assay; type: functional, organism-based; conditions: Human immunodeficiency virus 1, MT4, 120 h
[11] = AUC in Sprague-Dawley rat at 5 mg/kg, po; type: ADME, organism-based; design: dose 5 mg/kg, route oral; conditions: plasma; procedure, shortened: as §3

Row | SMILES | EC50 [1] | EC50 [2] | EC50 [3] | Drug uptake (Serum) | Activity (Rattus norvegicus) | bioavailability [4] | half-life [5] | EC50 [6] | Ratio EC50 [7] | clearance [8] | AUC [9] | EC50 [10] | AUC [11]
1 | CC(C)CN(C[C@@H](O)[C@H](Cc1ccccc1)NC(=O)O[C@H]1CO[C@H]2OCC[C@H]21)S(=O)(=O)c1ccc(N)cc1 | 0.338 µM | 0.587 µM | 0.515 µM | – | – | – | – | – | – | – | – | – | –
2 | COC(=O)N[C@H](C(=O)NN(Cc1ccccc1)C[C@H](O)[C@H](Cc1ccccc1)NC(=O)[C@@H](N1CCN(Cc2cccc(C)n2)C1=O)C(C)(C)C)C(C)(C)C | – | – | – | 13.28 µg/mL | 0.429 mg/dL | – | – | – | – | – | – | – | –
3 | COC(=O)N[C@H](C(=O)N[C@@H](Cc1ccc(-c2ccccn2)cc1)C[C@H](O)[C@H](Cc1ccccc1)NC(=O)[C@@H](N1CCN(Cc2ccnc3ccccc23)C1=O)C(C)(C)C)C(C)(C)C | 0.002 µM | – | – | – | – | 0.6% | 66 min | 0.019 µM | <1 | 30 mL/min/kg | 2860 ng·h/mL | 0.004 µM | 20 ng·h/mL
4 | Cc1cccc(C)c1OCC(=O)N[C@@H](Cc1ccccc1)[C@@H](O)C[C@H](Cc1ccccc1)NC(=O)[C@H](C(C)C)N1CCCNC1=O [LOPINAVIR] | 1.06 µM | 3.79 µM | > 10 µM | – | – | – | – | 0.152 µM | 59 | – | – | – | –
5 | COC(=O)N[C@H](C(=O)N[C@@H](Cc1ccc(-c2ccccn2)cc1)C[C@H](O)[C@H](Cc1ccccc1)NC(=O)[C@@H](N1CCN(Cc2cccc(C)n2)C1=O)C(C)(C)C)C(C)(C)C | 0.015 µM | – | – | 5.83 µg/mL | 0.233 mg/dL | – | – | 0.062 µM | 1 | – | – | 0.013 µM | –
6 | COC(=O)N[C@H](C(=O)N[C@@H](Cc1ccccc1)[C@@H](O)CN(Cc1ccc(-c2ccccn2)cc1)NC(=O)[C@@H](NC(=O)OC)C(C)(C)C)C(C)(C)C [ATAZANAVIR] | 0.25 µM | 0.074 µM | 0.298 µM | – | – | – | – | – | – | – | – | 0.003 µM | –
7 | COC(=O)N[C@H](C(=O)N[C@@H](Cc1ccccc1)C[C@H](O)[C@H](Cc1ccccc1)NC(=O)[C@@H](N1CCN(Cc2cccc(C)n2)C1=O)C(C)(C)C)C(C)(C)C | 0.088 µM | – | – | 18.68 µg/mL | 0.195 mg/dL | – | – | 0.179 µM | 7 | – | – | 0.013 µM | –
8 | COC(=O)N[C@H](C(=O)N[C@@H](Cc1ccc(-c2ccccn2)cc1)[C@@H](O)C[C@H](Cc1ccccc1)NC(=O)[C@@H](N1CCN(Cc2csc(-c3cccnc3)n2)C1=O)C(C)(C)C)C(C)(C)C | 0.001 µM | – | – | – | – | 1.6% | 48 min | 0.018 µM | <1 | 46.7 mL/min/kg | 260 ng·h/mL | 0.002 µM | 30 ng·h/mL
9 | COC(=O)N[C@H](C(=O)N[C@H](Cc1ccc(-c2ccccn2)cc1)C[C@H](O)[C@H](Cc1ccccc1)NC(=O)[C@@H](N1CCN(Cc2csc(C)n2)C1=O)C(C)(C)C)C(C)(C)C | 0.012 µM | – | – | – | – | 5.9% | 24 min | 0.015 µM | 4 | 31 mL/min/kg | 1980 ng·h/mL | 0.003 µM | 160 ng·h/mL
10 | COC(=O)N[C@H](C(=O)N[C@@H](Cc1ccc(-c2ccccn2)cc1)[C@@H](O)C[C@H](Cc1ccccc1)NC(=O)[C@@H](N1CCN(Cc2csc(C)n2)C1=O)C(C)(C)C)C(C)(C)C | 0.002 µM | – | – | – | – | 11.2% | 30 min | 0.034 µM | <1 | 31.7 mL/min/kg | 8400 ng·h/mL | 0.003 µM | 320 ng·h/mL
11 | COC(=O)N[C@H](C(=O)N[C@@H](Cc1ccc(-c2ccccn2)cc1)[C@@H](O)C[C@H](Cc1ccccc1)NC(=O)[C@@H](N1CCN(Cc2cccc(C(C)(C)O)n2)C1=O)C(C)(C)C)C(C)(C)C | 0.002 µM | – | – | – | – | 17% | 54 min | 0.019 µM | <1 | 16.7 mL/min/kg | 1820 ng·h/mL | 0.004 µM | 880 ng·h/mL
12 | COC(=O)N[C@H](C(=O)N[C@@H](Cc1ccc(-c2ccccn2)cc1)[C@@H](O)C[C@H](Cc1ccccc1)NC(=O)[C@@H](N1CCN(Cc2ccnc3ccccc23)C1=O)C(C)(C)C)C(C)(C)C | 0.001 µM | – | – | – | – | 1.1% | 24 min | 0.015 µM | <1 | 33.3 mL/min/kg | 3300 ng·h/mL | 0.002 µM | 50 ng·h/mL
